13 molecules from PMC4347663 (Journal of medicinal chemistry, 2013) can be followed below.

One series has as its target T1, REV-ERBα (Homo sapiens, UniProt P20393).
T1 sequence (P20393 1-614): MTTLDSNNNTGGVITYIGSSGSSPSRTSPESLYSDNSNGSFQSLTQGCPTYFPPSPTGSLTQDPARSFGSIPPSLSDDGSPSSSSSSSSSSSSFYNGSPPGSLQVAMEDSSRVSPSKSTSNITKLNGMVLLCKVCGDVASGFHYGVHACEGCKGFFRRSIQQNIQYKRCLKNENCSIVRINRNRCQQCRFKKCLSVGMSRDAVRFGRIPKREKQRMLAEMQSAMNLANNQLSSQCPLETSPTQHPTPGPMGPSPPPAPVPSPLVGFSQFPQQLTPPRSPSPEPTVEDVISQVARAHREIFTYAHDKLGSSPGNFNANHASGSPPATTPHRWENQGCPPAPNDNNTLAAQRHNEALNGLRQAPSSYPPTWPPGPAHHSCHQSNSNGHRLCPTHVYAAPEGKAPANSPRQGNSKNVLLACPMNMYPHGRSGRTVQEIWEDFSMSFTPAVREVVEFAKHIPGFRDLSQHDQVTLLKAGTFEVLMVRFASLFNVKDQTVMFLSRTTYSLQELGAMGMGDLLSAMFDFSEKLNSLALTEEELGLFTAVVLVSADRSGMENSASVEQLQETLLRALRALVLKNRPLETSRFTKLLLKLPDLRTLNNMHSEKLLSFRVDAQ
The series can be described thus: REV-ERBα NCOR FRET assay. Format: biochemical. Particulars: purified REV-ERBα protein, in vitro.

For another series, the system named is ABCA1. The series is described as follows: ABCA1 expression in THP-1 cells. It is filed as cell-based, human. The conditions noted are these: six hours; for ABCA1 transcript expression: 10 μM compound, LPS 10 μg/mL; for ABCA1 levels: 1 μM compound, LPS 10 mcg/mL. Put shortly:
(§1)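 THP-1 cells kept at 3×105 to 8×10^5 cells/mL in RPMI1640 with 10% FBS. Cells were stimulated with LPS 10 μg/mL alongside DMSO or test compound at 10 μM, or at 1 μM in triplicate. After 6 h, cells were lysed and RNA was analysed by RT-qPCR with TATA box binding protein as housekeeping gene. Groups were compared by one-way ANOVA with Dunnett's post-hoc test.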

Series [1] deals with BMAL1 expression (Bmal-promoter luciferase) in U2OS cells. The series is described as follows: BMAL reporter gene assay in synchronized U2OS cells. Format: cell-based, human. Particulars: for BMAL1 Phase Delay: delay of peak of second cycle, 20 μM treated cells relative to DMSO treated cells; for inhibition at 20 µM: Homo sapiens, U2OS, 40 h, read-out: BMAL1 Supp. In general terms: Reporter assays use an easily measured gene product as a stand-in for the process of interest.

In another series the test system is IL-6. The series is described as follows: LPS-stimulated IL-6 expression in THP-1 cells. Format: cell-based, human. Particulars: six hours; for IL-6 transcript expression: 10 μM compound, LPS 10 μg/mL; for IL-6 secretion / expression: 1 μM compound, LPS 10 mcg/mL. Put shortly: as §1
The target of the next series is T2, LXRα (Homo sapiens, UniProt Q13133).
T2 sequence (Q13133 1-447): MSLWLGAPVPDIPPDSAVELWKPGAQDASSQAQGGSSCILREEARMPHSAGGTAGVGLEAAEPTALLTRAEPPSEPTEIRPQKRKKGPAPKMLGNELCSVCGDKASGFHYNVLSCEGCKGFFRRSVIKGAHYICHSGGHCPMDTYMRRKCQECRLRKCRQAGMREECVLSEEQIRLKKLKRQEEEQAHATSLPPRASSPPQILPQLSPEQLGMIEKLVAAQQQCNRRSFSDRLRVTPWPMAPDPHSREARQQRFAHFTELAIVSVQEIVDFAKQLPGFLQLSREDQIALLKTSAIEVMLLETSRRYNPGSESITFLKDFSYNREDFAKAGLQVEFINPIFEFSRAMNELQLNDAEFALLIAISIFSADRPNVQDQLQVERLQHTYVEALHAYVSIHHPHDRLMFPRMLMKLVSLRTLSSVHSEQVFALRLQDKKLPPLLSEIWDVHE
The series can be described thus: LXRα radio ligand displacement binding. Particulars: for LXRα Fold Sel.: selectivity for REV-ERBα over LXRα.

Series [2] is described as follows: IV and oral DMPK cassette dose experiment. Particulars: for AUC(0-t) / Vd / clearance / half-life / Cmax / Tmax / bioavailability: male, C57Bl/6, mouse, plasma, 1 mg/kg; for bioavailability: F. Format: in vivo, C57Bl/6 mice.

pIC50: −log10 of the molar value. Structures can show the parent of a compound that is named as a salt.

Take `CC(C)(C)OC(=O)CN(Cc1ccc(Cl)cc1)Cc1ccc([N+](=O)[O-])s1` [Compound 1, reference compound]: on REV-ERBα, the “recruitment of NCOR peptide fragment to REV-ERBα (in words)” value (“recruitment of NCOR peptide fragment” below) was “induced recruitment of co-factor NCOR peptide fragment”. Also, the ABCA1 transcript expression entry in the series with ABCA1 is “increased ABCA1 transcript expression”. For the same molecule, in series [1], the “BMAL1 Phase Delay” value stood at 0 h. The IL-6 transcript expression entry in the series on IL-6 was “significantly repressed IL-6”.

For orientation: pIC50 means −log10 of the IC50, conventionally taken in molar units. Read a low pIC50 as a high IC50. For the molecule `CCCCCNC(=O)N1CCC(CN(Cc2ccc(Cl)cc2)Cc2ccc([N+](=O)[O-])s2)C1` (stereo not drawn) [Compound 2, reference compound], the “recruitment of NCOR peptide fragment” value on REV-ERBα is listed as “neither compounds 2 or 3 increased recruitment of the NCOR peptide fragment”. Also, the ABCA1 transcript expression entry in the series with ABCA1 is on record as “increased ABCA1 transcript expression”. In addition, in series [1], the inhibition at 20 µM is 20%. For the same molecule, the IL-6 transcript expression result in the series with IL-6 was “significantly repressed IL-6”. The molecule further showed a pIC50 on LXRα of 5.20.

By AUC(0-t) is commonly meant exposure summed from dosing to a finite time, without extrapolation to infinity. Read a low AUC(0-t) as low exposure. Broadly, the half-life is the time in which the quantity being followed falls by half. High values mean slow loss, low ones fast loss. For orientation: Cmax means the maximum level reached in the sampled fluid or tissue. By Tmax is commonly meant the time at which the peak concentration occurs. For orientation: bioavailability means the share of a dose that reaches the circulation, judged against a reference dose that is usually intravenous. A higher bioavailability goes with good availability. Take `CCOC(=O)N1CCC(CN(Cc2ccc(Cl)cc2)Cc2ccc([N+](=O)[O-])s2)C1` (stereo not drawn) [Compound 3, reference compound]: the “recruitment of NCOR peptide fragment” value at REV-ERBα is recorded as “neither compounds 2 or 3 increased recruitment of the NCOR peptide fragment”. Besides, in series [1], the inhibition at 20 µM came out at 14%. Besides, in series [2] (iv), the AUC(0-t) was 365 ng·h/mL, the Vd came out at 1.6 L/kg, the clearance is 45 mL/min/kg and the half-life is 33 min. Besides, in series [2] (po), the AUC(0-t) was 7.93 ng·h/mL, the concentration peaked (Cmax) at 7.41 ng/mL and the Tmax came to 30 min. In addition, the bioavailability in series [2] (po, 1 mg/Kg cassette, mice) was found to be 2.2%.

In the case of `Cc1cc(Cl)ccc1CN(Cc1ccc(Cl)cc1)Cc1ccc([N+](=O)[O-])s1` [Compound 4, N-(4-chloro-2-methylbenzyl)-N-(4-chlorobenzyl)-1-(5-nitrothiophen-2-yl)methanamine hydrochloride salt], the ABCA1 levels entry in the series on ABCA1 is “no measurable effect on ABCA1 levels”. In addition, the “BMAL1 Phase Delay” value in series [1] amounted to 0 h. Besides, the “effect on BMAL oscillation curve” value in series [1] (synchronized U2OS cells) is “suppression and shift of the BMAL oscillation curve in a dose-dependent manner”. Moreover, in the series on IL-6, the “IL-6 secretion / expression” value is on record as “significant reduction of IL-6 secretion”. The molecule also registered a F in series [2] (Oral, 1 mg/Kg cassette, mice) of 23.4%. Further, in series [2], the half-life is 120 min. Besides, in series [2] (iv), the AUC(0-t) came out at 2540 ng·h/mL, the Vd was 0.3 L/kg, the clearance was 6.67 mL/min/kg and the half-life was 99 min. In addition, in series [2] (po), the AUC(0-t) turned out to be 594 ng·h/mL, the highest level (Cmax) was 180 ng/mL and the Tmax was found to be 120 min. Further, the “LXRα Fold Sel.” value on LXRα is on record as 1,259 fold.

Take `O=[N+]([O-])c1ccc(CN(Cc2ccc(Cl)cc2)Cc2ccccc2F)s1` [Compound 6, N-(4-Chlorobenzyl)-N-(2-fluorobenzyl)-1-(5-nitrothiophen-2-yl)methanamine hydrochloride salt]: the “BMAL1 Phase Delay” value in series [1] turned out to be 0 h.

Consider `O=[N+]([O-])c1ccc(CN(Cc2ccc(F)cc2)Cc2cccnc2)s1` [Compound 10, N-(4-Fluorobenzyl)-1-(5-nitrothiophen-2-yl)-N-(pyridin-3-ylmethyl)methanamine hydrochloride salt], for which the ABCA1 levels result in the series on ABCA1 is on record as “no measurable effect on ABCA1 levels”. The “BMAL1 Phase Delay” value in series [1] is 0 h. For the same molecule, the “IL-6 secretion / expression” value in the series on IL-6 is recorded as “significant reduction of IL-6 secretion”. In series [2] (iv), this molecule gave an AUC(0-t) of 354 ng·h/mL, a Vd of 1.5 L/kg, a clearance of 46.7 mL/min/kg and a half-life of 44.4 min. For the same molecule, in series [2] (po), the AUC(0-t) came to 8.39 ng·h/mL, the concentration peaked (Cmax) at 8.98 ng/mL and the time of peak concentration (Tmax) was determined as 15 min. In series [2] (po, 1 mg/Kg cassette, mice), this molecule registered a bioavailability of 2.4%. On LXRα, the “LXRα Fold Sel.” value is more than 250 fold.

For `N#Cc1ccc(CN(Cc2ccc(Cl)cc2)Cc2cccnc2)s1` [Compound 16, 5-(((4-Chloro-benzyl)(pyridin-3-ylmethyl)amino)methyl)thiophene-2-carbonitrile hydrochloride salt], the ABCA1 levels entry in the series with ABCA1 is recorded as “no measurable effect on ABCA1 levels”. Further, the “BMAL1 Phase Delay” value in series [1] turned out to be 0 h. Moreover, the “IL-6 secretion / expression” value in the series on IL-6 is reported as “significant reduction of IL-6 secretion”. In series [2] (iv), the AUC(0-t) is 361 ng·h/mL, the Vd came out at 1.8 L/kg, the clearance was 46.7 mL/min/kg and the half-life was 76.2 min. In addition, in series [2] (po), the AUC(0-t) stood at 10.2 ng·h/mL, the highest level (Cmax) was 9.14 ng/mL and the Tmax was 15 min. The same molecule yielded a bioavailability in series [2] (po, 1 mg/Kg cassette, mice) of 3.5%. In addition, the “LXRα Fold Sel.” value at LXRα was 100 fold.

As for `Clc1ccc(CN(Cc2cccnc2)Cc2nccs2)cc1` [Compound 20, N-(4-Chlorobenzyl)-1-(pyridin-3-yl)-N-(thiazol-2-ylmethyl)methanamine], on REV-ERBα, the “recruitment of NCOR peptide fragment” value is “complete loss of activity”. Further, the “LXRα Fold Sel.” value on LXRα is recorded as less than 1 fold.

Turning to `Clc1ccc(CN(Cc2cccnc2)Cc2ncc[nH]2)cc1` [Compound 21, N-((1H-Imidazol-2-yl)methyl)-N-(4-chlorobenzyl)-1-(pyridin-3-yl)methanamine], the “recruitment of NCOR peptide fragment” value at REV-ERBα was “complete loss of activity”.

Regarding `N#Cc1ccc(CN(Cc2cccnc2)Cc2ccc(F)c(F)c2)s1` [Compound 23, 5-(((3,4-Difluorobenzyl)(pyridin-3-ylmethyl)amino)methyl)thiophene-2-carbonitrile], in the series with ABCA1, the ABCA1 levels result is “no measurable effect on ABCA1 levels”. In the series with IL-6, the “IL-6 secretion / expression” value is recorded as “significant reduction of IL-6 secretion”. In addition, in series [2] (iv), the AUC(0-t) was 375 ng·h/mL, the Vd was determined as 1.4 L/kg, the clearance is 43.3 mL/min/kg and the half-life was 44.4 min. In series [2] (po), the AUC(0-t) was 9.39 ng·h/mL, the Cmax worked out at 9.94 ng/mL and the Tmax was 15 min. The bioavailability in series [2] (po, 1 mg/Kg cassette, mice) is 3%.

Turning to `N#Cc1ccc(CN(Cc2cccnc2)Cc2cc(F)ccc2F)s1` [Compound 25, 5-(((2,5-Difluorobenzyl)(pyridin-3-ylmethyl)amino)methyl)thiophene-2-carbonitrile], the “BMAL1 Phase Delay” value in series [1] was 0 h.

For `N#Cc1ccc(CN(Cc2cccnc2)Cc2ccccc2F)s1` [Compound 26, 5-(((2-Fluorobenzyl)(pyridin-3-ylmethyl)amino)methyl)thiophene-2-carbonitrile], in series [1], the “BMAL1 Phase Delay” value amounted to 0 h. The “LXRα Fold Sel.” value on LXRα is less than 1 fold.

In series [1] (in-house U2OS reporter assay, single endpoint comparison), `C=CC1=C(C)c2cc3[n-]c(cc4[n-]c(cc5nc(cc1n2)C(C)=C5C=C)c(C)c4CCC(=O)O)c(CCC(=O)O)c3C.[Fe+2]` [heme, reference compound] had a BMAL-luciferase suppression of more than 50%.
